Data as given in ChEMBL document CHEMBL4387700, “A novel, potent, and orally bioavailable thiazole HCV NS5A inhibitor for the treatment of hepatitis C virus” (Eur J Med Chem, 2019).

Assay: Cytotoxicity against human HuH7 cells assessed as reduction in cell viability by MTS assay
Type: cell-based, Huh-7
Procedure, shortened: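 Viability of Huh-7 cells was read by MTS assay.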

Structure (SMILES) | CC50 [µM]
CS(=O)(=O)N[C@@H](C(=O)N1CCC[C@H]1c1ncc(-c2ccc(-c3ccc(-c4cnc([C@@H]5CCCN5C(=O)[C@H](NS(C)(=O)=O)c5ccccc5)s4)cc3)cc2)s1)c1ccccc1 | > 50
O=C(N[C@@H](C(=O)N1CCC[C@H]1c1ncc(-c2ccc(-c3ccc(-c4cnc([C@@H]5CCCN5C(=O)[C@H](NC(=O)C5CCC5)c5ccccc5)s4)cc3)cc2)s1)c1ccccc1)C1CCC1 | > 50
CC(C)(C)C(=O)N[C@@H](C(=O)N1CCC[C@H]1c1ncc(-c2ccc(-c3ccc(-c4cnc([C@@H]5CCCN5C(=O)[C@H](NC(=O)C(C)(C)C)c5ccccc5)s4)cc3)cc2)s1)c1ccccc1 | > 50
O=C(N[C@H](C(=O)N1CCC[C@H]1c1ncc(-c2ccc(-c3ccc(-c4cnc([C@@H]5CCCN5C(=O)[C@H](NC(=O)N5CCCC5)c5ccccc5)s4)cc3)cc2)s1)c1ccccc1)N1CCCC1 | > 50
O=C(CCN1CCCCC1)N[C@@H](C(=O)N1CCC[C@H]1c1ncc(-c2ccc(-c3ccc(-c4cnc([C@@H]5CCCN5C(=O)[C@H](NC(=O)CCN5CCCCC5)c5ccccc5)s4)cc3)cc2)s1)c1ccccc1 | > 50
CN1CCN(CCC(=O)N[C@H](C(=O)N2CCC[C@H]2c2ncc(-c3ccc(-c4ccc(-c5cnc([C@@H]6CCCN6C(=O)[C@H](NC(=O)CCN6CCN(C)CC6)c6ccccc6)s5)cc4)cc3)s2)c2ccccc2)CC1 | > 50
O=C(N[C@@H](C(=O)N1CCC[C@H]1c1ncc(-c2ccc(-c3ccc(-c4cnc([C@@H]5CCCN5C(=O)[C@H](NC(=O)N5CCCCC5)c5ccccc5)s4)cc3)cc2)s1)c1ccccc1)N1CCCCC1 | > 50
O=C(N[C@@H](C(=O)N1CCC[C@H]1c1ncc(-c2ccc(-c3ccc(-c4cnc([C@@H]5CCCN5C(=O)[C@H](NC(=O)C5CC5)C5CCCCC5)s4)cc3)cc2)s1)C1CCCCC1)C1CC1 | > 50
CCCC(=O)N[C@@H](C(=O)N1CCC[C@H]1c1ncc(-c2ccc(-c3ccc(-c4cnc([C@@H]5CCCN5C(=O)[C@H](NC(=O)CCC)c5ccccc5)s4)cc3)cc2)s1)c1ccccc1 | > 50
CCCC[C@@H](NC(=O)C1CC1)C(=O)N1CCC[C@H]1c1ncc(-c2ccc(-c3ccc(-c4cnc([C@@H]5CCCN5C(=O)[C@@H](CCCC)NC(=O)C5CC5)s4)cc3)cc2)s1 | > 50
O=C(N[C@H](C(=O)N1CCC[C@H]1c1ncc(-c2ccc(-c3ccc(-c4cnc([C@@H]5CCCN5C(=O)[C@H](NC(=O)c5ccsc5)c5ccccc5)s4)cc3)cc2)s1)c1ccccc1)c1ccsc1 | > 50
O=C(N[C@H](C(=O)N1CCC[C@H]1c1ncc(-c2ccc(-c3ccc(-c4cnc([C@@H]5CCCN5C(=O)[C@H](NC(=O)c5cccnc5)c5ccccc5)s4)cc3)cc2)s1)c1ccccc1)c1cccnc1 | > 50
O=C(N[C@H](C(=O)N1CCC[C@H]1c1ncc(-c2ccc(-c3ccc(-c4cnc([C@@H]5CCCN5C(=O)[C@H](NC(=O)c5ccncc5)c5ccccc5)s4)cc3)cc2)s1)c1ccccc1)c1ccncc1 | > 50
CCC(=O)N[C@@H](C(=O)N1CCC[C@H]1c1ncc(-c2ccc(-c3ccc(-c4cnc([C@@H]5CCCN5C(=O)[C@H](NC(=O)CC)c5ccccc5)s4)cc3)cc2)s1)c1ccccc1 | > 50
CCCCC(=O)N[C@H](C(=O)N1CCC[C@H]1c1ncc(-c2ccc(-c3ccc(-c4cnc([C@@H]5CCCN5C(=O)[C@H](NC(=O)CCCC)c5ccccc5)s4)cc3)cc2)s1)c1ccccc1 | > 50
O=C(N[C@H](C(=O)N1CCC[C@H]1c1ncc(-c2ccc(-c3ccc(-c4cnc([C@@H]5CCCN5C(=O)[C@H](NC(=O)C5CC5)c5ccccc5)s4)cc3)cc2)s1)c1ccccc1)C1CC1 | > 50
O=C(CCn1cccc1)N[C@H](C(=O)N1CCC[C@H]1c1ncc(-c2ccc(-c3ccc(-c4cnc([C@@H]5CCCN5C(=O)[C@H](NC(=O)CCn5cccc5)c5ccccc5)s4)cc3)cc2)s1)c1ccccc1 | > 50
CC[C@H](NC(=O)OC)C(=O)N1CCC[C@H]1c1ncc(-c2ccc(-c3ccc(-c4cnc([C@@H]5CCCN5C(=O)[C@H](CC)NC(=O)OC)s4)cc3)cc2)s1 | > 50
O=C(N[C@@H](C(=O)N1CCC[C@H]1c1ncc(-c2ccc(-c3ccc(-c4cnc([C@@H]5CCCN5C(=O)[C@H](NC(=O)c5ccco5)c5ccccc5)s4)cc3)cc2)s1)c1ccccc1)c1ccco1 | > 50
O=C(Cc1ccccc1)N[C@@H](C(=O)N1CCC[C@H]1c1ncc(-c2ccc(-c3ccc(-c4cnc([C@@H]5CCCN5C(=O)[C@H](NC(=O)Cc5ccccc5)c5ccccc5)s4)cc3)cc2)s1)c1ccccc1 | > 50
CC[C@@H](NC(=O)C1CC1)C(=O)N1CCC[C@H]1c1ncc(-c2ccc(-c3ccc(-c4cnc([C@@H]5CCCN5C(=O)[C@@H](CC)NC(=O)C5CC5)s4)cc3)cc2)s1 | > 50
CC(C)C[C@@H](NC(=O)C1CC1)C(=O)N1CCC[C@H]1c1ncc(-c2ccc(-c3ccc(-c4cnc([C@@H]5CCCN5C(=O)[C@@H](CC(C)C)NC(=O)C5CC5)s4)cc3)cc2)s1 | > 50
CCCCCC(=O)N[C@H](C(=O)N1CCC[C@H]1c1ncc(-c2ccc(-c3ccc(-c4cnc([C@@H]5CCCN5C(=O)[C@H](NC(=O)CCCCC)c5ccccc5)s4)cc3)cc2)s1)c1ccccc1 | > 50
O=C(N[C@H](C(=O)N1CCC[C@H]1c1ncc(-c2ccc(-c3ccc(-c4cnc([C@@H]5CCCN5C(=O)[C@H](NC(=O)N5CCCCC5)c5ccccc5)s4)cc3)cc2)s1)c1ccccc1)N1CCCCC1 | > 50

Structure (SMILES) | CC50 [µM]
O=C(N[C@@H](C(=O)N1CCC[C@H]1c1ncc(-c2ccc(-c3ccc(-c4cnc([C@@H]5CCCN5C(=O)[C@H](NC(=O)c5cccnc5)c5ccccc5)s4)cc3)cc2)s1)c1ccccc1)c1cccnc1 | > 50
O=C(N[C@@H](C(=O)N1CCC[C@H]1c1ncc(-c2ccc(-c3ccc(-c4cnc([C@@H]5CCCN5C(=O)[C@H](NC(=O)c5ccoc5)c5ccccc5)s4)cc3)cc2)s1)c1ccccc1)c1ccoc1 | > 50
O=C(N[C@H](C(=O)N1CCC[C@H]1c1ncc(-c2ccc(-c3ccc(-c4cnc([C@@H]5CCCN5C(=O)[C@H](NC(=O)c5ccco5)c5ccccc5)s4)cc3)cc2)s1)c1ccccc1)c1ccco1 | > 50
O=C(N[C@@H](C(=O)N1CCC[C@H]1c1ncc(-c2ccc(-c3ccc(-c4cnc([C@@H]5CCCN5C(=O)[C@H](NC(=O)c5ccccc5)c5ccccc5)s4)cc3)cc2)s1)c1ccccc1)c1ccccc1 | > 50
O=C(N[C@@H](C(=O)N1CCC[C@H]1c1ncc(-c2ccc(-c3ccc(-c4cnc([C@@H]5CCCN5C(=O)[C@H](NC(=O)c5cccs5)c5ccccc5)s4)cc3)cc2)s1)c1ccccc1)c1cccs1 | > 50
O=C(N[C@@H](C(=O)N1CCC[C@H]1c1ncc(-c2ccc(-c3ccc(-c4cnc([C@@H]5CCCN5C(=O)[C@H](NC(=O)N5CCCC5)c5ccccc5)s4)cc3)cc2)s1)c1ccccc1)N1CCCC1 | > 50
CCC[C@H](NC(=O)OC)C(=O)N1CCC[C@H]1c1ncc(-c2ccc(-c3ccc(-c4cnc([C@@H]5CCCN5C(=O)[C@H](CCC)NC(=O)OC)s4)cc3)cc2)s1 | > 50
CCN(CC)CCC(=O)N[C@H](C(=O)N1CCC[C@H]1c1ncc(-c2ccc(-c3ccc(-c4cnc([C@@H]5CCCN5C(=O)[C@H](NC(=O)CCN(CC)CC)c5ccccc5)s4)cc3)cc2)s1)c1ccccc1 | > 50
CC(C)[C@H](NC(=O)Oc1ccccc1)C(=O)N1CCC[C@H]1c1ncc(-c2ccc(-c3ccc(-c4cnc([C@@H]5CCCN5C(=O)[C@@H](NC(=O)Oc5ccccc5)C(C)C)s4)cc3)cc2)s1 | > 50
O=C(N[C@H](C(=O)N1CCC[C@H]1c1ncc(-c2ccc(-c3ccc(-c4cnc([C@@H]5CCCN5C(=O)[C@H](NC(=O)c5ccccc5)c5ccccc5)s4)cc3)cc2)s1)c1ccccc1)c1ccccc1 | > 50
CC(=O)N[C@H](C(=O)N1CCC[C@H]1c1ncc(-c2ccc(-c3ccc(-c4cnc([C@@H]5CCCN5C(=O)[C@H](NC(C)=O)c5ccccc5)s4)cc3)cc2)s1)c1ccccc1 | > 50
COC(=O)N[C@@H](C)C(=O)N1CCC[C@H]1c1ncc(-c2ccc(-c3ccc(-c4cnc([C@@H]5CCCN5C(=O)[C@H](C)NC(=O)OC)s4)cc3)cc2)s1 | > 50
O=C(Cc1ccccc1)N[C@H](C(=O)N1CCC[C@H]1c1ncc(-c2ccc(-c3ccc(-c4cnc([C@@H]5CCCN5C(=O)[C@H](NC(=O)Cc5ccccc5)c5ccccc5)s4)cc3)cc2)s1)c1ccccc1 | > 50
O=C(N[C@@H](C(=O)N1CCC[C@H]1c1ncc(-c2ccc(-c3ccc(-c4cnc([C@@H]5CCCN5C(=O)[C@H](NC(=O)N5CCOCC5)c5ccccc5)s4)cc3)cc2)s1)c1ccccc1)N1CCOCC1 | > 50
COC(=O)N[C@H](C(=O)N1CCC[C@H]1c1ncc(-c2ccc(-c3ccc(-c4cnc([C@@H]5CCCN5C(=O)[C@H](NC(=O)OC)c5ccccc5)s4)cc3)cc2)s1)c1ccccc1 | > 50
CC(C)C(=O)N[C@H](C(=O)N1CCC[C@H]1c1ncc(-c2ccc(-c3ccc(-c4cnc([C@@H]5CCCN5C(=O)[C@H](NC(=O)C(C)C)c5ccccc5)s4)cc3)cc2)s1)c1ccccc1 | > 50
CCCCC(=O)N[C@@H](C(=O)N1CCC[C@H]1c1ncc(-c2ccc(-c3ccc(-c4cnc([C@@H]5CCCN5C(=O)[C@H](NC(=O)CCCC)c5ccccc5)s4)cc3)cc2)s1)c1ccccc1 | > 50
O=C(CCN1CCCC1)N[C@H](C(=O)N1CCC[C@H]1c1ncc(-c2ccc(-c3ccc(-c4cnc([C@@H]5CCCN5C(=O)[C@H](NC(=O)CCN5CCCC5)c5ccccc5)s4)cc3)cc2)s1)c1ccccc1 | > 50
CCCCCC(=O)N[C@@H](C(=O)N1CCC[C@H]1c1ncc(-c2ccc(-c3ccc(-c4cnc([C@@H]5CCCN5C(=O)[C@H](NC(=O)CCCCC)c5ccccc5)s4)cc3)cc2)s1)c1ccccc1 | > 50
CCC(=O)N[C@H](C(=O)N1CCC[C@H]1c1ncc(-c2ccc(-c3ccc(-c4cnc([C@@H]5CCCN5C(=O)[C@H](NC(=O)CC)c5ccccc5)s4)cc3)cc2)s1)c1ccccc1 | > 50
CC(C)C(=O)N[C@@H](C(=O)N1CCC[C@H]1c1ncc(-c2ccc(-c3ccc(-c4cnc([C@@H]5CCCN5C(=O)[C@H](NC(=O)C(C)C)c5ccccc5)s4)cc3)cc2)s1)c1ccccc1 | > 50
O=C(N[C@@H](C(=O)N1CCC[C@H]1c1ncc(-c2ccc(-c3ccc(-c4cnc([C@@H]5CCCN5C(=O)[C@H](NC(=O)C5CCCC5)c5ccccc5)s4)cc3)cc2)s1)c1ccccc1)C1CCCC1 | > 50
O=C(N[C@H](C(=O)N1CCC[C@H]1c1ncc(-c2ccc(-c3ccc(-c4cnc([C@@H]5CCCN5C(=O)[C@H](NC(=O)C5CCC5)c5ccccc5)s4)cc3)cc2)s1)c1ccccc1)C1CCC1 | > 50
